Measured values published in ChEMBL document CHEMBL1139903, “Formation of an enolate intermediate is required for the reaction catalyzed by 3-hydroxyacyl-CoA dehydrogenase” (Bioorg Med Chem Lett, 2007).

B1: Peroxisomal multifunctional enzyme type 2 (Rattus norvegicus), P97852 (protein)
chain: MASPLRFDGRVVLVTGAGGGLGRAYALAFAERGALVVVNDLGGDFKGVGKGSSAADKVVEEIRRRGGKAVANYDSVEAGEKLVKTALDTFGRIDVVVNNAGILRDRSFSRISDEDWDIIQRVHLRGSFQVTRAAWDHMKKQNYGRIIMTASASGIYGNFGQANYSAAKLGLLGLANTLVIEGRKNNIHCNTIAPNAGSRMTETVMPEDLVEALKPEYVAPLVLWLCHESCEENGGLFEVGAGWIGKLRWERTLGAIVRKRNQPMTPEAVRDNWVKICDFSNASKPKSIQESTGGIIEVLHKIDSEGISQNHTGQVASADASGFAGVVGHKLPSFSSSYTELQCIMYALGVGASVKNPKDLKFVYEGSADFSCLPTFGVIVAQKSLMSGGLAEVPGLSINFAKVLHGEQYLELYKPLPRSGELKCEAVIADILDKGSGIVIVMDVYSYSGKELICYNQFSVFVVGSGGFGGKRTSEKLKAAVAVPSRPPDAVLRDTTSLNQAALYRLSGDSNPLHIDPSFASIAGFEKPILHGLCTFGFSARHVLQQFADNDVSRFKAIKVRFAKPVYPGQTLQTEMWKEGNRIHFQTKVQETGDIVISNAYVDLVPTSGVSAQTPSEGGALQSALVFGEIGRRLKDVGREVVKKVNAVFEWHITKNGNVAAKWTIDLKNGSGEVYQGPAKGSADTTITISDEDFMEVVLGKLNPQNAFFSGRLKARGNIMLSQKLQMILKDYAKL

Key:
Rattus norvegicus [1] = species: Rattus norvegicus; test: Activity of rat 3-hydroxyacyl-CoA dehydrogenase N208A mutant
In short: (§1)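 Rat liver HAD enzymes (wild-type, Asn208Ala, Ser137Ala) were incubated with 3-hydroxyacyl-CoA substrates or fluorinated analogs and NAD⁺ cofactor, so the forward reaction oxidizes the 3-hydroxyl to a keto group while NAD⁺ is reduced to NADH. Kinetic studies derived parameters including Vmax.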

Rattus norvegicus [2] = species: Rattus norvegicus; test: Activity of rat 3-hydroxyacyl-CoA dehydrogenase S137A mutant; in short: as §1
[3] = substrate: CCCCCC(O)CC(=O)SCCNC(=O)CCNC(=O)[C@H](O)C(C)(C)COP(=O)(O)OP(=O)(O)OC[C@H]1O[C@@H](n2cnc3c(N)ncnc32)[C@H](O)[C@@H]1OP(=O)(O)O; test: (§2) Activity of rat 3-hydroxyacyl-CoA dehydrogenase; in short: as §1
[4] = substrate: CCC/C=C/C(O)CC(=O)SCCNC(=O)CCNC(=O)[C@H](O)C(C)(C)COP(=O)(O)OP(=O)(O)OC[C@H]1O[C@@H](n2cnc3c(N)ncnc32)[C@H](O)[C@@H]1OP(=O)(O)O; test: as §2; in short: as §1
[5] = substrate: CCC/C=C/C(O)C(F)C(=O)SCCNC(=O)CCNC(=O)[C@H](O)C(C)(C)COP(=O)(O)OP(=O)(O)OC[C@H]1O[C@@H](n2cnc3c(N)ncnc32)[C@H](O)[C@@H]1OP(=O)(O)O; test: as §2; in short: as §1
[6] = substrate: CCCCCC(O)C(F)C(=O)SCCNC(=O)CCNC(=O)[C@H](O)C(C)(C)COP(=O)(O)OP(=O)(O)OC[C@H]1O[C@@H](n2cnc3c(N)ncnc32)[C@H](O)[C@@H]1OP(=O)(O)O; test: as §2; in short: as §1

Molecule	Km (Rattus norvegicus [1])	Vmax (Rattus norvegicus [1])	Km (Rattus norvegicus [2])	Vmax (Rattus norvegicus [2])	Km [3]	Vmax [3]	Km [4]	Vmax [4]	Km [5]	Vmax [5]	Km [6]
CCCCCC(O)CC(=O)SCCNC(=O)CCNC(=O)[C@H](O)C(C)(C)COP(=O)(O)OP(=O)(O)OC[C@H]1O[C@@H](n2cnc3c(N)ncnc32)[C@H](O)[C@@H]1OP(=O)(O)O (some centres not stated)	46.8 µM	0.28 µmol/min/mg	–	–	–	–	–	–	–	–	–
CCC/C=C/C(O)C(F)C(=O)SCCNC(=O)CCNC(=O)[C@H](O)C(C)(C)COP(=O)(O)OP(=O)(O)OC[C@H]1O[C@@H](n2cnc3c(N)ncnc32)[C@H](O)[C@@H]1OP(=O)(O)O (some centres not stated)	44.9 µM	0.1 µmol/min/mg	55.7 µM	0.17 µmol/min/mg	–	–	–	–	–	–	–
CCC/C=C/C(O)CC(=O)SCCNC(=O)CCNC(=O)[C@H](O)C(C)(C)COP(=O)(O)OP(=O)(O)OC[C@H]1O[C@@H](n2cnc3c(N)ncnc32)[C@H](O)[C@@H]1OP(=O)(O)O (some centres not stated)	49.6 µM	1.08 µmol/min/mg	53.2 µM	0.46 µmol/min/mg	–	–	–	–	–	–	–
B1	–	–	–	–	34.6 µM	10.5 µmol/min/mg	20 µM	21.8 µmol/min/mg	46.8 µM	11.7 µmol/min/mg	69.3 µM
